Consider 51 compounds from ChEMBL document CHEMBL1159102, “Design, synthesis, and evaluation of 2-aryl-7-(3',4'-dialkoxyphenyl)-pyrazolo[1,5-a]pyrimidines as novel PDE-4 inhibitors” (Bioorg Med Chem Lett, 2010).

For experiment [1], the target named is T1, 3',5'-cyclic-AMP phosphodiesterase 4D (Homo sapiens, UniProt Q08499). The experiment is described as follows: Inhibition of human PDE4D.
Experiment [2] deals with T1, 3',5'-cyclic-AMP phosphodiesterase 4D. The experiment is described as follows: Inhibition of human PDE4D in U937 cells assessed as cAMP level at 20 uM relative to control. In kind it is cell-based. Details: scale not given: the % may be the effect or the level left. As to conditions: U-937. In short, it runs like this:
(§1)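 cAMP content of U937 cells was measured after compound exposure and reported as a percentage of the untreated control level. Separately, an EC50 was derived for cAMP accumulation in the same cells.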
Background: Changes in cAMP serve as a functional read-out for many G protein-coupled receptors.

For experiment [3] the target is unchanged. In words: Inhibition of human PDE4D in U937 cells assessed as cAMP level at 10 uM relative to control. In kind it is cell-based. Details: scale not given: the % may be the effect or the level left. The note with it: U-937. In short, it runs like this: as §1
Experiment [4] has the same target. The experiment is described as follows: Inhibition of human PDE4D in U937 cells assessed as cAMP accumulation. The class given is cell-based, U-937. The procedure, abridged: as §1
The nature of experiment [5]: Inhibition of PDE4.
A short description of experiment [6]: Inhibition of PDE3.
The target of experiment [7] is cGMP-specific 3',5'-cyclic phosphodiesterase (Homo sapiens, UniProt O76074). The experiment is described as follows: Inhibition of PDE5.
Experiment [8] in a line: Inhibition of PDE7.
For experiment [9], the system named is Mus musculus. In words: Inhibition of ovalbumin-induced airway hyperresponsiveness in mouse at 100 mg/kg measured after 48 hrs of ovalbumin challenge. The class given is functional, organism-based. More on the design: dose 100 mg/kg.
Experiment [10] has as its system Mus musculus. In words: Inhibition of ovalbumin-induced eosinophil peroxidase activity in mouse bronchoalveolar lavage fluid at 100 mg/kg measured after 62 hrs of ovalbumin challenge relative to control. The class given is functional. The note with it: Lung. In short, it runs like this:
(§2)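 Mice received an ovalbumin inhalation challenge, with compounds given in 0.5% CMC vehicle. Bronchoalveolar lavage fluid was collected 62 h after OVA inhalation, and eosinophil peroxidase activity was measured as a marker of eosinophil infiltration. Data are mean ± SD, n = 9–10 per group, compared with the vehicle group.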

In experiment [11] the test system is Mus musculus. The experiment is described as follows: Inhibition of ovalbumin-induced airway hyperresponsiveness in mouse at 30 mg/kg measured after 48 hrs of ovalbumin challenge. In kind it is functional, organism-based. Details: dose 30 mg/kg.
The test system of experiment [12] is Mus musculus. The experiment is described as follows: Inhibition of ovalbumin-induced eosinophil peroxidase activity in mouse bronchoalveolar lavage fluid at 30 mg/kg measured after 62 hrs of ovalbumin challenge relative to control. The class given is functional. As to conditions: Lung. In short, it runs like this:
as §2

Calls of active or inactive are those of the source. No cut-off for these calls is given here. A value given as a limit tells only on which side of the number the result lay.

T1 sequence (Q08499 whole entry): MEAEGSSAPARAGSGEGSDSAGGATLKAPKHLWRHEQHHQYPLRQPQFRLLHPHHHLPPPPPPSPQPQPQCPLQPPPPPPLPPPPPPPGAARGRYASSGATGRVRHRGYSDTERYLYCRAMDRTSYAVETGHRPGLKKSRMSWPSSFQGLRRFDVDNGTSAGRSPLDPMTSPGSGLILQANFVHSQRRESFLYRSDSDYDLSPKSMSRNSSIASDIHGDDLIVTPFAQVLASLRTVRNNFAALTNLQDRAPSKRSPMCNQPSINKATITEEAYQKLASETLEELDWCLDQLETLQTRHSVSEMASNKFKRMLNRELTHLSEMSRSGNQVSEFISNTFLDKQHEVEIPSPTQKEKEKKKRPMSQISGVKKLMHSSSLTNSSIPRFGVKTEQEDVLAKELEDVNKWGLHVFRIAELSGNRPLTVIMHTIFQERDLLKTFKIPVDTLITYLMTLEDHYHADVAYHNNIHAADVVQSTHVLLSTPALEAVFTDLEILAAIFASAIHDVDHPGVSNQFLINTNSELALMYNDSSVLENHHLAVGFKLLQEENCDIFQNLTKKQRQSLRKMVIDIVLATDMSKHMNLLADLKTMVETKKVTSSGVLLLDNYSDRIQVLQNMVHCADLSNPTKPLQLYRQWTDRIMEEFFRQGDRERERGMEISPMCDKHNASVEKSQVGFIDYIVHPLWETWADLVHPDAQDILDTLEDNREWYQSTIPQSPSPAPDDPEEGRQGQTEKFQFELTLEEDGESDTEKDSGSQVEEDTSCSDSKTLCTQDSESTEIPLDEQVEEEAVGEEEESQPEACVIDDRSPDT

The IC50 is the concentration at which inhibition is half-maximal. For `COc1ccc(-c2ccnc3cc(-c4ccccc4)nn23)cc1OC1CCCC1`, in [1], the IC50 was 70 nM. `CC(C)(C)NC(=O)c1cccc(-c2cc3nccc(-c4ccc(OC(F)F)c(OCC5CC5)c4)n3n2)c1` registered an IC50 in experiment [1] of 44 nM.

`CCNC(=O)c1cccc(-c2cc3nccc(-c4ccc(OC(F)F)c(OCC5CC5)c4)n3n2)c1` returned an IC50 in [1] of 28 nM.

For the compound `COc1ccc(-c2ccnc3cc(-c4ccc(Br)cc4)nn23)cc1OC1CCCC1`, in [1], it took 130 nM to reach half-maximal inhibition (IC50).

Regarding `FC(F)Oc1ccc(-c2ccnc3cc(-c4ccccc4)nn23)cc1OCC1CC1`, the IC50 in experiment [1] came out at 130 nM. The same measure, in the same setting: in the case of `CN(C)c1cccc(-c2cc3nccc(-c4ccc(OC(F)F)c(OCC5CC5)c4)n3n2)c1` it was 120 nM; in that of `C=CCOc1cccc(-c2cc3nccc(-c4ccc(OC(F)F)c(OCC5CC5)c4)n3n2)c1`, 32 nM. On the same count and under the same terms, as for `Nc1cccc(-c2cc3nccc(-c4ccc(OC(F)F)c(OCC5CC5)c4)n3n2)c1`, the figure is 46 nM.

`O=C(c1cccc(-c2cc3nccc(-c4ccc(OC(F)F)c(OCC5CC5)c4)n3n2)c1)N1CCCCC1` had an IC50 in experiment [1] of 65 nM.

The compound `FC(F)Oc1ccc(-c2ccnc3cc(-c4cccc(-n5cnnn5)c4)nn23)cc1OCC1CC1` displayed a half-inhibitory concentration (IC50) in experiment [1] of 44 nM. On to `CC(C)OC(=O)c1cccc(-c2cc3nccc(-c4ccc(OC(F)F)c(OCC5CC5)c4)n3n2)c1`, for which the IC50 in experiment [1] came out at 40 nM. In experiment [1], `COc1ccc(-c2ccnc3cc(-c4cccc(Cl)c4)nn23)cc1OC1CCCC1` registered an IC50 of 20 nM. Moreover, in [2], the Activity was 19.7%. For the compound `CCOc1cccc(-c2cc3nccc(-c4ccc(OC(F)F)c(OCC5CC5)c4)n3n2)c1`, inhibition in experiment [1] was half-maximal at 48 nM (IC50). Consider `CC(=O)Oc1cccc(-c2cc3nccc(-c4ccc(OC(F)F)c(OCC5CC5)c4)n3n2)c1`, for which, in [1], the IC50 stood at 18 nM. Turning to `FC(F)Oc1ccc(-c2ccnc3cc(-c4cccc(C(F)F)c4)nn23)cc1OCC1CC1`, 39 nM corresponded to half-maximal inhibition in experiment [1] (IC50). In experiment [1], `CN(CCN)c1cccc(-c2cc3nccc(-c4ccc(OC(F)F)c(OCC5CC5)c4)n3n2)c1` yielded an IC50 of 47 nM. On to `Fc1cccc(-c2cc3nccc(-c4ccc(OC(F)F)c(OCC5CC5)c4)n3n2)c1`, for which, in experiment [1], inhibition was half-maximal at 100 nM (IC50). Still for that read-out and setting: in the case of `COC(=O)c1cccc(-c2cc3nccc(-c4ccc(OC(F)F)c(OCC5CC5)c4)n3n2)c1` it was 37 nM; in that of `CC(C)Oc1cccc(-c2cc3nccc(-c4ccc(OC(F)F)c(OCC5CC5)c4)n3n2)c1`, 46 nM; in that of `FC(F)Oc1ccc(-c2ccnc3cc(-c4cc(Cl)cc(Cl)c4)nn23)cc1OCC1CC1`, 100 nM.

In [1], `FC(F)Oc1ccc(-c2ccnc3cc(-c4cccc(Br)c4)nn23)cc1OCC1CC1` yielded an IC50 of 13 nM. Also, in [3], the Activity was found to be 57.1%. The term EC50 denotes the concentration needed to bring the measured effect to its halfway point. As usually defined, the inhibition in vivo is the drop in the measured response relative to a control, in per cent. Turning to `[O-][n+]1cccc(-c2cc3nccc(-c4ccc(OC(F)F)c(OCC5CC5)c4)n3n2)c1`, the IC50 is 42 nM in [1]; 26 nM in experiment [5]; greater than 5000 nM in experiment [6]; greater than 5000 nM in [7]; greater than 5000 nM in experiment [8]. In experiment [4], the EC50 was found to be 1610 nM. In addition, the inhibition result in the experiment on Mus musculus [9] was “Active”. Further, in the experiment with Mus musculus [10], testing at 100 mg/kg gave an inhibition in vivo of 50%. Turning to `COCCOC(=O)c1cccc(-c2cc3nccc(-c4ccc(OC(F)F)c(OCC5CC5)c4)n3n2)c1`, it took 160 nM to reach half-maximal inhibition in experiment [1] (IC50). In experiment [1], `COc1cccc(-c2cc3nccc(-c4ccc(OC)c(OC5CCCC5)c4)n3n2)c1` returned an IC50 of 40 nM. Besides, the Activity in experiment [2] is 20.1%. On the same counts, the results for `COc1ccc(-c2ccnc3cc(-c4cccc(Br)c4)nn23)cc1OC1CCCC1` are 30 nM and 11.4%. For the compound `CCN(CC)C(=O)c1cccc(-c2cc3nccc(-c4ccc(OC(F)F)c(OCC5CC5)c4)n3n2)c1`, in experiment [1], half-maximal inhibition (IC50) required 67 nM. For `FC(F)Oc1ccc(-c2ccnc3cc(-c4cccnc4)nn23)cc1OCC1CC1`, the IC50 in [1] was 27 nM; in [5], 9 nM; in experiment [6], greater than 5000 nM; in experiment [7] it was 3500 nM; in experiment [8] it was 3000 nM. For `N#CNc1cccc(-c2cc3nccc(-c4ccc(OC(F)F)c(OCC5CC5)c4)n3n2)c1`, in experiment [1], half-maximal inhibition (IC50) was put at 40 nM. The same measure, in the same setting: as for `COc1ccc(-c2cc3nccc(-c4ccc(OC)c(OC5CCCC5)c4)n3n2)cc1`, the figure is 60 nM. On the same count and under the same terms, in the case of `COc1ccc(-c2ccnc3cc(-c4ccccc4OC)nn23)cc1OC1CCCC1` it was 70 nM; in that of `COc1ccc(-c2ccnc3cc(-c4ccccc4Br)nn23)cc1OC1CCCC1`, 140 nM; in that of `FC(F)Oc1ccc(-c2ccnc3cc(-c4cc(Cl)ccc4Cl)nn23)cc1OCC1CC1`, 200 nM. As to `COc1cc(OC)cc(-c2cc3nccc(-c4ccc(OC(F)F)c(OCC5CC5)c4)n3n2)c1`, in experiment [1], the IC50 amounted to 29 nM. Take `O=C(Nc1c(Cl)cncc1Cl)c1ccc(OC(F)F)c(OCC2CC2)c1` [ROFLUMILAST]: in the experiment with Mus musculus [11], the inhibition entry was “Active”. In the experiment on Mus musculus [12], this compound had an inhibition in vivo at 30 mg/kg of 50%. For the compound `FC(F)Oc1ccc(-c2ccnc3cc(-c4cccc(C(F)(F)F)c4)nn23)cc1OCC1CC1`, the IC50 in experiment [1] was 190 nM. In turn, `FC(F)Oc1ccc(-c2ccnc3cc(-c4cccc(N5CCCCC5)c4)nn23)cc1OCC1CC1` registered an IC50 in experiment [1] of 100 nM. On the same count and under the same terms, as for `O=C(O)c1cccc(-c2cc3nccc(-c4ccc(OC(F)F)c(OCC5CC5)c4)n3n2)c1`, the figure is 9 nM; as for `Oc1cccc(-c2cc3nccc(-c4ccc(OC(F)F)c(OCC5CC5)c4)n3n2)c1`, 21 nM.

`COc1ccc(-c2cc3nccc(-c4ccc(OC(F)F)c(OCC5CC5)c4)n3n2)cc1O`: the IC50 in [1] was determined as 32 nM.

With `COc1ccc(-c2ccnc3cc(-c4cc(Cl)ccc4Cl)nn23)cc1OC1CCCC1`, the IC50 in experiment [1] amounted to 30 nM. With `FC(F)Oc1ccc(-c2ccnc3cc(-c4cccc(I)c4)nn23)cc1OCC1CC1`, the IC50 in experiment [1] is 6 nM; in experiment [6], 2000 nM; in [7] it was greater than 5000 nM; in [8], greater than 5000 nM. Further, the Activity in experiment [3] was 19.8%. `NC(=O)Nc1cccc(-c2cc3nccc(-c4ccc(OC(F)F)c(OCC5CC5)c4)n3n2)c1` registered an IC50 in [1] of 150 nM. In the case of `COc1ccc(-c2cc3nccc(-c4ccc(OC(F)F)c(OCC5CC5)c4)n3n2)cc1OC`, the midpoint of inhibition in [1], the IC50, lay at 25 nM. Regarding `COc1cccc(-c2cc3nccc(-c4ccc(OC(F)F)c(OCC5CC5)c4)n3n2)c1`, the IC50 in [1] came to 30 nM. Also, the Activity in experiment [3] was 44.4%. As for `CC(C)(C)OC(=O)N1CCN(c2cccc(-c3cc4nccc(-c5ccc(OC(F)F)c(OCC6CC6)c5)n4n3)c2)CC1`, the IC50 in [1] turned out to be 54 nM. Same read-out and setting: in the case of `CS(=O)(=O)CNc1cccc(-c2cc3nccc(-c4ccc(OC(F)F)c(OCC5CC5)c4)n3n2)c1` it was 32 nM; in that of `CN(C)C(=O)c1cccc(-c2cc3nccc(-c4ccc(OC(F)F)c(OCC5CC5)c4)n3n2)c1`, 23 nM; in that of `COc1ccc(-c2ccnc3cc(-c4ccc(Cl)cc4)nn23)cc1OC1CCCC1`, 90 nM. Still for that read-out and setting: in the case of `FC(F)Oc1ccc(-c2ccnc3cc(-c4cccc(Cl)c4)nn23)cc1OCC1CC1` it was 36 nM. Still for that read-out and setting: as for `CNc1cccc(-c2cc3nccc(-c4ccc(OC(F)F)c(OCC5CC5)c4)n3n2)c1`, the figure is 40 nM; as for `N#CCCNc1cccc(-c2cc3nccc(-c4ccc(OC(F)F)c(OCC5CC5)c4)n3n2)c1`, 83 nM.
